Results from ChEMBL document CHEMBL1140074, “Aminoacyl-anthraquinone conjugates as telomerase inhibitors: synthesis, biophysical and biological evaluation” (J Med Chem, 2008).
pEC50, pIC50: −log10 of the molar value.

Key:
[1] = biological target: DNA polymerase I, thermostable (Thermus aquaticus, UniProt P19821); experiment: Inhibition of Taq polymerase
Procedure, shortened: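 PCR with 2.5 ng pBR322 template and primers Tup/Tdown (0.5 µM) amplifying plasmid bases 906-1064. Compounds tested from 20 nM to 40 µM. Run 25 cycles of 94 °C, 65 °C and 72 °C (30 s each). Products resolved on 2% agarose in TBE and stained with ethidium bromide.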

Homo sapiens [2] = species: Homo sapiens; experiment: Binding affinity to human telomeric DNA sequence assessed as stabilization of G-quadruplex at 10 uM by thermal denaturation
Procedure, shortened: (§1)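 Fluorescence melting in a LightCycler of 0.25 µM telomeric oligonucleotide HTS (5'-FAM, 3'-methyl red) in LiP buffer (10 mM LiOH, 50 mM KCl, pH 7.4 with H3PO4). Samples were denatured at 95 °C for 5 min, then cooled and reheated at 0.5 °C/min in 1 °C steps with 2 min equilibration per step. Excitation 488 nm, emission 520 nm. ΔTm was taken relative to ligand-free DNA.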

Homo sapiens [3] = species: Homo sapiens; experiment: Binding affinity to human telomeric DNA sequence assessed as stabilization of G-quadruplex at 1 uM by thermal denaturation; procedure, shortened: as §1
[4] = biological target: Telomerase reverse transcriptase (Homo sapiens, UniProt O14746); experiment: Inhibition of telomerase in human JR8 cells by TRAP assay; assay type: cell-based
Chain of Telomerase reverse transcriptase (O14746 whole entry): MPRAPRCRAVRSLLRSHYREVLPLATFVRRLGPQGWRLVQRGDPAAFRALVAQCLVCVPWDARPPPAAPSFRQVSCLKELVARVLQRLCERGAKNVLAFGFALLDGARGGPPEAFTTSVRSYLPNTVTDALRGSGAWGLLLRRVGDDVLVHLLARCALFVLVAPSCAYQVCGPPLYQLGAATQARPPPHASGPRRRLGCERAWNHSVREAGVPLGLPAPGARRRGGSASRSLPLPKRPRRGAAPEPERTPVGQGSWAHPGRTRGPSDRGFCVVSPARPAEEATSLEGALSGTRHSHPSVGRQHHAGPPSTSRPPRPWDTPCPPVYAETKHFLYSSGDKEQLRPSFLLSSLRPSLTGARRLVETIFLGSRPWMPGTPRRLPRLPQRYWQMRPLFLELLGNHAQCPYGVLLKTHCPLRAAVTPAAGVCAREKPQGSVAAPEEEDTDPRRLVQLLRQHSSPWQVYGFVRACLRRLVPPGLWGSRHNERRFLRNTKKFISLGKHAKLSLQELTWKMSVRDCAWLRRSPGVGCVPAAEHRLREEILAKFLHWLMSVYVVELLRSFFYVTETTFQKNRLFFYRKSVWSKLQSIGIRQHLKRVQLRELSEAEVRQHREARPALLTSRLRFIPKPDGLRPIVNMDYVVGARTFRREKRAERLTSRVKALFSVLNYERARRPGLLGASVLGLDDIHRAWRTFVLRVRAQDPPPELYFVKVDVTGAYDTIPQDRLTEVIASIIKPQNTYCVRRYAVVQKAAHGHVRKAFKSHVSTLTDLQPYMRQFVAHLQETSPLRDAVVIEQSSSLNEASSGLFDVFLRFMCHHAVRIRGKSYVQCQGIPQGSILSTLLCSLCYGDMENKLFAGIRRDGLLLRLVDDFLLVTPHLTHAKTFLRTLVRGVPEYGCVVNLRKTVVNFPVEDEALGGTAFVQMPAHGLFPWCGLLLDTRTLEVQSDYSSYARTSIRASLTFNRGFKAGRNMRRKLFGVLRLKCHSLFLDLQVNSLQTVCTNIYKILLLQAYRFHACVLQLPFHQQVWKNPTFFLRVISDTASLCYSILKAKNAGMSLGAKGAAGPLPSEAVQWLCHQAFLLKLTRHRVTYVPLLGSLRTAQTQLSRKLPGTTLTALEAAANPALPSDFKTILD
Procedure, shortened: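 Telomerase source was a CHAPS lysate of exponentially growing JR8 cells (500 ng protein per reaction). Elongation 30 min at 30 °C, then 30 PCR cycles. Products run on 10% PAGE with phosphorimager read-out, in triplicate. Drug levels kept below those inhibiting Taq.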

[5] = Cytotoxicity against human 293T cells expressing telomerase after 96 hrs by MTT assay; assay type: cell-based; settings: HEK-293T
Procedure, shortened: (§2)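 Cells grown in DMEM with 10% heat-inactivated FCS, penicillin/streptomycin, 37 °C, 5% CO2. Plated at 10000 cells/well and left overnight, then exposed to eight serial dilutions in triplicate for 96 h. MTT added to 0.8 mg/mL final for 2 h, formazan dissolved in DMSO, absorbance read at 540 nm. IC50 from sigmoidal dose-response fits.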

HeLa = experiment: Cytotoxicity against human HeLa cells expressing telomerase after 96 hrs by MTT assay; assay type: functional, cell-based; procedure, shortened: as §2

Chain of DNA polymerase I, thermostable (P19821 whole entry): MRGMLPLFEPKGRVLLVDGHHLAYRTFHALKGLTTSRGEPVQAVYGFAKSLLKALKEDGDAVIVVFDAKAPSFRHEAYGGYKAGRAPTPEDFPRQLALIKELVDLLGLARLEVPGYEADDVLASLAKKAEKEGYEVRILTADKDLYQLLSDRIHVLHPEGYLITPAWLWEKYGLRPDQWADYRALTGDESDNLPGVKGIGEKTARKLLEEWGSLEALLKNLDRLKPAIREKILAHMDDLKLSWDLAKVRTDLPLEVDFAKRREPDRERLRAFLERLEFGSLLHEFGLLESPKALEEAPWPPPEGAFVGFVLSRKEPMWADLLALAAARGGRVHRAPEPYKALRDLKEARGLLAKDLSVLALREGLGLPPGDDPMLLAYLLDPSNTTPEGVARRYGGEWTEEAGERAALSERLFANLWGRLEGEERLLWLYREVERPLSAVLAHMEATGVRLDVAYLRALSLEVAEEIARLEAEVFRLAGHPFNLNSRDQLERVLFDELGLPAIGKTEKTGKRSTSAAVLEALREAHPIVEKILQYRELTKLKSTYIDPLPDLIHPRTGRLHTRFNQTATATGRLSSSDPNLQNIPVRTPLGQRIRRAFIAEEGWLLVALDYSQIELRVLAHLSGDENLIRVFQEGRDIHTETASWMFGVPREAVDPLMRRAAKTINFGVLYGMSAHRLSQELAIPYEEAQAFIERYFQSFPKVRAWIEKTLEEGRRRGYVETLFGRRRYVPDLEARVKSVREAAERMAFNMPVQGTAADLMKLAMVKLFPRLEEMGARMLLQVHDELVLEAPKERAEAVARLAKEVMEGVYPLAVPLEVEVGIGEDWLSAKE

SMILES | pEC50 [1] | ΔTm (Homo sapiens [2]) | ΔTm (Homo sapiens [3]) | pEC50 [4] | pIC50 [5] | pIC50 (HeLa)
CC[C@H](C)[C@H](N)C(=O)NCCC(=O)Nc1ccc2c(c1)C(=O)c1ccc(NC(=O)CCNC(=O)[C@@H](N)[C@@H](C)CC)cc1C2=O | < 4.40 | 5.7 °C | 0 °C | < 4.40 | – | –
NC(N)=NCCC[C@H](N)C(=O)NCCC(=O)Nc1ccc2c(c1)C(=O)c1cc(NC(=O)CCNC(=O)[C@@H](N)CCCN=C(N)N)ccc1C2=O | 5.40 | – | – | 5.40 | – | –
N=C(N)NCCC[C@H](N)C(=O)NCCC(=O)Nc1ccc2c(c1)C(=O)c1cc(NC(=O)CCNC(=O)[C@@H](N)CCCNC(=N)N)ccc1C2=O | – | 13.3 °C | 0.6 °C | – | – | –
O=C(CNC(=O)[C@@H]1CCCN1)Nc1ccc2c(c1)C(=O)c1ccc(NC(=O)CNC(=O)[C@@H]3CCCN3)cc1C2=O | < 4.40 | 15.6 °C | 6.1 °C | 5.00 | < 4.00 | 4.48
NCCCC[C@H](N)C(=O)NCCC(=O)Nc1ccc2c(c1)C(=O)c1cc(NC(=O)CCNC(=O)[C@@H](N)CCCCN)ccc1C2=O | 5.60 | 17 °C | 3 °C | 5.82 | < 4.00 | < 4.00
NC(N)=NCCC[C@H](N)C(=O)NCCC(=O)Nc1ccc2c(c1)C(=O)c1ccc(NC(=O)CCNC(=O)[C@@H](N)CCCN=C(N)N)cc1C2=O | 5.00 | – | – | 6.10 | – | –
NCC(=O)NCCNC(=O)c1ccc2c(c1)C(=O)c1ccc(C(=O)NCCNC(=O)CN)cc1C2=O | < 4.40 | 2.9 °C | 0.3 °C | < 4.40 | – | –
O=C1c2c(O)ccc(O)c2C(=O)c2c(NCCNCCO)ccc(NCCNCCO)c21 [MITOXANTRONE] | – | – | – | – | > 7.00 | > 7.00
N[C@@H](Cc1ccccc1)C(=O)NCCC(=O)Nc1ccc2c(c1)C(=O)c1ccc(NC(=O)CCNC(=O)[C@@H](N)Cc3ccccc3)cc1C2=O | < 4.40 | 4.3 °C | 0.5 °C | < 4.40 | – | –
N=C(N)NCCC[C@H](N)C(=O)NCCC(=O)Nc1ccc2c(c1)C(=O)c1ccc(NC(=O)CCNC(=O)[C@@H](N)CCCNC(=N)N)cc1C2=O | – | 25 °C | 4.8 °C | – | < 4.00 | 4.00
N=C(N)NCCC[C@H](N)C(=O)NCCNC(=O)c1ccc2c(c1)C(=O)c1ccc(C(=O)NCCNC(=O)[C@@H](N)CCCNC(=N)N)cc1C2=O | 5.00 | 16.4 °C | 5.2 °C | 5.82 | < 4.00 | 4.07
N=C(N)NCCC[C@H](N)C(=O)NCC(=O)Nc1ccc2c(c1)C(=O)c1ccc(NC(=O)CNC(=O)[C@@H](N)CCCNC(=N)N)cc1C2=O | – | 22.9 °C | 9.8 °C | – | 4.07 | 4.05
NCCCC[C@H](N)C(=O)NCC(=O)Nc1ccc2c(c1)C(=O)c1ccc(NC(=O)CNC(=O)[C@@H](N)CCCCN)cc1C2=O | 5.30 | > 17 °C | 12 °C | 6.10 | 4.47 | 4.57
CC(C)[C@H](N)C(=O)NCCC(=O)Nc1ccc2c(c1)C(=O)c1ccc(NC(=O)CCNC(=O)[C@@H](N)C(C)C)cc1C2=O | < 4.40 | 6 °C | 0 °C | < 4.40 | – | –
CC(C)C[C@H](N)C(=O)NCC(=O)Nc1ccc2c(c1)C(=O)c1ccc(NC(=O)CNC(=O)[C@@H](N)CC(C)C)cc1C2=O | < 4.40 | 3.8 °C | 0.7 °C | < 4.40 | – | –
CC(C)C[C@H](N)C(=O)NCCNC(=O)c1ccc2c(c1)C(=O)c1cc(C(=O)NCCNC(=O)[C@@H](N)CC(C)C)ccc1C2=O | < 4.40 | 2.7 °C | 0.3 °C | < 4.40 | – | –
N[C@@H](CO)C(=O)NCCNC(=O)c1ccc2c(c1)C(=O)c1cc(C(=O)NCCNC(=O)[C@@H](N)CO)ccc1C2=O | < 4.40 | 2.1 °C | 0.3 °C | < 4.40 | – | –
C[C@H](N)C(=O)NCCC(=O)Nc1ccc2c(c1)C(=O)c1cc(NC(=O)CCNC(=O)[C@H](C)N)ccc1C2=O | < 4.40 | 9 °C | 0.3 °C | 4.82 | < 4.00 | 4.19
CC(C)[C@H](N)C(=O)NCC(=O)Nc1ccc2c(c1)C(=O)c1ccc(NC(=O)CNC(=O)[C@@H](N)C(C)C)cc1C2=O | < 4.40 | 6 °C | 0.5 °C | < 4.40 | – | –
NCCCC[C@H](N)C(=O)NCCNC(=O)c1ccc2c(c1)C(=O)c1ccc(C(=O)NCCNC(=O)[C@@H](N)CCCCN)cc1C2=O | 5.00 | 15.9 °C | 7.9 °C | 6.10 | < 4.00 | 4.00

SMILES | pEC50 [1] | ΔTm (Homo sapiens [2]) | ΔTm (Homo sapiens [3]) | pEC50 [4] | pIC50 [5] | pIC50 (HeLa)
NCC(=O)NCCNC(=O)c1ccc2c(c1)C(=O)c1cc(C(=O)NCCNC(=O)CN)ccc1C2=O | < 4.40 | 3.3 °C | 0.4 °C | < 4.40 | – | –
C[C@H](N)C(=O)NCCNC(=O)c1ccc2c(c1)C(=O)c1ccc(C(=O)NCCNC(=O)[C@H](C)N)cc1C2=O | < 4.40 | 4.4 °C | 0.4 °C | < 4.40 | – | –
N[C@@H](Cc1ccccc1)C(=O)NCCNC(=O)c1ccc2c(c1)C(=O)c1ccc(C(=O)NCCNC(=O)[C@@H](N)Cc3ccccc3)cc1C2=O | < 4.40 | 1.1 °C | 0.2 °C | < 4.40 | – | –
N[C@@H](Cc1ccccc1)C(=O)NCC(=O)Nc1ccc2c(c1)C(=O)c1ccc(NC(=O)CNC(=O)[C@@H](N)Cc3ccccc3)cc1C2=O | < 4.40 | 0.6 °C | 0.5 °C | < 4.40 | – | –
CC(C)C[C@H](N)C(=O)NCCNC(=O)c1ccc2c(c1)C(=O)c1ccc(C(=O)NCCNC(=O)[C@@H](N)CC(C)C)cc1C2=O | < 4.40 | 1.3 °C | 0.2 °C | < 4.40 | – | –
NC(N)=NCCC[C@H](N)C(=O)NCCNC(=O)c1ccc2c(c1)C(=O)c1cc(C(=O)NCCNC(=O)[C@@H](N)CCCN=C(N)N)ccc1C2=O | 5.00 | – | – | 5.92 | – | –
NCCCC[C@H](N)C(=O)NCCNC(=O)c1ccc2c(c1)C(=O)c1cc(C(=O)NCCNC(=O)[C@@H](N)CCCCN)ccc1C2=O | < 4.40 | 14.7 °C | 5.2 °C | 5.52 | < 4.00 | 4.08
CC[C@H](C)[C@H](N)C(=O)NCCNC(=O)c1ccc2c(c1)C(=O)c1ccc(C(=O)NCCNC(=O)[C@@H](N)[C@@H](C)CC)cc1C2=O | < 4.40 | 1.1 °C | 0.2 °C | < 4.40 | – | –
N[C@@H](Cc1ccccc1)C(=O)NCCNC(=O)c1ccc2c(c1)C(=O)c1cc(C(=O)NCCNC(=O)[C@@H](N)Cc3ccccc3)ccc1C2=O | < 4.40 | 1 °C | 0.1 °C | < 4.40 | – | –
C[C@H](N)C(=O)NCCC(=O)Nc1ccc2c(c1)C(=O)c1ccc(NC(=O)CCNC(=O)[C@H](C)N)cc1C2=O | < 4.40 | 8.2 °C | 0.2 °C | < 4.40 | – | –
C[C@@H](O)[C@H](N)C(=O)NCCNC(=O)c1ccc2c(c1)C(=O)c1cc(C(=O)NCCNC(=O)[C@@H](N)[C@@H](C)O)ccc1C2=O | < 4.40 | 3.2 °C | 0.3 °C | < 4.40 | – | –
C[C@H](N)C(=O)NCCNC(=O)c1ccc2c(c1)C(=O)c1cc(C(=O)NCCNC(=O)[C@H](C)N)ccc1C2=O | < 4.40 | 3.9 °C | 0.5 °C | < 4.40 | – | –
CC[C@H](C)[C@H](N)C(=O)NCCNC(=O)c1ccc2c(c1)C(=O)c1cc(C(=O)NCCNC(=O)[C@@H](N)[C@@H](C)CC)ccc1C2=O | < 4.40 | 3 °C | 0.4 °C | < 4.40 | – | –
NC(N)=NCCC[C@H](N)C(=O)NCC(=O)Nc1ccc2c(c1)C(=O)c1ccc(NC(=O)CNC(=O)[C@@H](N)CCCN=C(N)N)cc1C2=O | 5.00 | – | – | 6.10 | – | –
N[C@@H](CO)C(=O)NCCNC(=O)c1ccc2c(c1)C(=O)c1ccc(C(=O)NCCNC(=O)[C@@H](N)CO)cc1C2=O | < 4.40 | 2.5 °C | 0.3 °C | < 4.40 | – | –
CC[C@H](C)[C@H](N)C(=O)NCCC(=O)Nc1ccc2c(c1)C(=O)c1cc(NC(=O)CCNC(=O)[C@@H](N)[C@@H](C)CC)ccc1C2=O | < 4.40 | 2.8 °C | 0.2 °C | < 4.40 | – | –
N[C@@H](Cc1ccccc1)C(=O)NCCC(=O)Nc1ccc2c(c1)C(=O)c1cc(NC(=O)CCNC(=O)[C@@H](N)Cc3ccccc3)ccc1C2=O | < 4.40 | 7 °C | 0.3 °C | < 4.40 | – | –
C[C@@H](O)[C@H](N)C(=O)NCCNC(=O)c1ccc2c(c1)C(=O)c1ccc(C(=O)NCCNC(=O)[C@@H](N)[C@@H](C)O)cc1C2=O | < 4.40 | 1.9 °C | 0.4 °C | < 4.40 | – | –
N=C(N)NCCC[C@H](N)C(=O)NCCNC(=O)c1ccc2c(c1)C(=O)c1cc(C(=O)NCCNC(=O)[C@@H](N)CCCNC(=N)N)ccc1C2=O | – | 16.2 °C | 5.1 °C | – | 4.07 | 4.46
